Series [1] has as its system Cutibacterium acnes (DMST 14916). In words: Antibacterial growth inhibition. Format: cell-based. The conditions noted are these: C. acnes; antibiotic 500 μg/mL; 37 °C, 18–22 h, OD600. In outline:
(§1)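 Inocula: C. acnes grown anaerobically in Schaedler broth at 37 °C for 72 h and adjusted to OD600 0.1. S. aureus and MRSA single colonies grown in nutrient broth at 37 °C for 18 h and adjusted to OD600 0.001. Suspensions were mixed 1:1 with peptide (1000 μg/mL) or ampicillin/clindamycin (500 μg/mL) solutions. Untreated culture served as 0 % inhibition. Three repeats, mean ± SD.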

Series [2] has as its system Staphylococcus aureus (ATCC 25923). Briefly: Antibacterial growth inhibition. Format: cell-based. To be noted: S. aureus; antibiotic 500 μg/mL; 37 °C, 18–22 h, OD600. In outline: as §1
Series [3] deals with methicillin-resistant Staphylococcus aureus (MRSA) (DMST 20646). Briefly: Antibacterial growth inhibition. To be noted: antibiotic 500 μg/mL, 37 °C, 18–22 h, OD600. Format: cell-based. The gist of the method:
as §1

The subject of series [4] is C. acnes, S. aureus and MRSA. Briefly: Antibacterial growth inhibition, stated as one range over the three strains. It is filed as cell-based, Cutibacterium acnes; Staphylococcus aureus. To be noted: peptide 1000 μg/mL. The gist of the method: as §1
Another series relates to RAW 264.7 cells. Briefly: RAW 264.7 cytotoxicity assay. It is filed as cell-based, Murine. The conditions noted are these: RAW 264.7, MTT, peptide 1000 μg/mL, 24 h. The gist of the method: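 Murine macrophages were grown in DMEM plus 10 % heat-inactivated FBS and 1 % antibiotic-antimycotic (37 °C, 5 % CO2) and seeded overnight at 2 × 10⁴ cells/well. Peptide was added at 1000 μg/mL final for 24 h. MTT was added at 0.5 mg/mL final in fresh medium for 30 min. Formazan was dissolved in DMSO and read at OD570. Viability was expressed versus untreated cells. Three repeats, mean ± SD.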

For the compound `CC1(C)S[C@@H]2[C@H](NC(=O)[C@H](N)c3ccccc3)C(=O)N2[C@H]1C(=O)O` [ampicillin], the growth inhibition in series [1] is listed as 92.92%; in series [2] it was 97.85%; in series [3], 100.00%.

For the compound `CCC[C@@H]1C[C@@H](C(=O)N[C@@H]([C@H]2O[C@H](SC)[C@H](O)[C@@H](O)[C@H]2O)[C@H](C)Cl)N(C)C1` [clindamycin], the growth inhibition amounted to 100.00% in series [1], 96.35% in series [2] and 51.86% in series [3].

Take IIDVKMLS [IS8]: the “relative antibacterial potency among the 8 peptides, in words” value in series [4] is “least potent peptide”.

RKLLEGEE [RE8]: in the series on RAW 264.7 cells, the “reduction in cell viability” value is reported as roughly 15%.

Source of the values: article PMC11219355 (Heliyon, 2024).
